In brackets after ≈: the same amount, converted by molar mass. Square brackets hold non-standard residues; d marks the D form. Peptide text beside a SMILES is read from it. Gly(Nα-4-Cl-benzyl) = O=C(O)CNCc1ccc(Cl)cc1; Gly(N-(CH2)6NH2) = NCCCCCCNCC(=O)O; Gly(N-2-aminoethyl) = NCCNCC(=O)O; Nspe = C[C@H](NCC(=O)O)c1ccccc1; NhArg = N=C(N)NCCCCNCC(=O)O; NPentylGly = CCCCCNCC(=O)O; Nphe = O=C(O)CNCc1ccccc1; Nlys = NCCCCNCC(=O)O
Assays:
Escherichia coli = assay: Antibacterial activity against Escherichia coli K-12 W3110 ATCC 27325 incubated for 16 hrs under shaking condition; format: functional; conditions: K-12 substr. W3110 ATCC 27325, 16 h
In short: (§1)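 Broth microdilution (Andrews method) in Iso-sensitest broth. Overnight cultures are adjusted to A650 0.07 (0.5 McFarland) and diluted ten-fold. Compounds come from 5 mM DMSO stocks, 2-fold serially diluted, final 2–100 μM in a 1:1 inoculum:compound mix. Incubation is 37 °C for 16 h with shaking. MIC is the lowest concentration giving complete growth inhibition, read by absorbance; triplicate.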

[1] = Selectivity index, ratio of ED50 for human HaCaT cells to MIC for Pseudomonas aeruginosa PAO1 ATCC 15692; format: toxicity; conditions: read-out: Selectivity Index
[2] = Selectivity index, ratio of ED50 for human HepG2 cells to MIC for Escherichia coli K-12 W3110 ATCC 27325; format: toxicity; conditions: read-out: Selectivity Index
[3] = Selectivity index, ratio of ED50 for human HepG2 cells to MIC for Staphylococcus epidermidis clinical isolate; format: toxicity; conditions: read-out: Selectivity Index
[4] = Selectivity index, ratio of ED50 for human HepG2 cells to MIC for Staphylococcus aureus 3R7089 strain Oxford/ATCC 9144; format: toxicity; conditions: read-out: Selectivity Index
Pseudomonas aeruginosa = assay: Antibacterial activity against Pseudomonas aeruginosa PAO1 ATCC 15692 incubated for 16 hrs under shaking condition; format: functional; conditions: PAO1 ATCC 15692, 16 h; in short: as §1
[5] = Cytotoxicity against human HepG2 cells assessed as reduction in cell viability pretreated for 1 hr followed by DMEM addition measured after 24 hrs by alamar blue assay; format: cell-based; conditions: read-out: ED50
In short: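 HepG2 cells are kept in DMEM high glucose with 10% heat-inactivated FBS and 1% P/S at 37 °C, 5% CO2, and seeded at 2x10^4 cells/well one day ahead. They are exposed to compounds (100 to 3 µM, from 5 mM DMSO stocks) in 50 µL for 1 h. Medium is then added and cells incubated 24 h. alamarBlue is read after 2 h (Ex 560/Em 600). Triplicate on ≥2 occasions; ED50 from dose-response; DMSO negative control.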

[6] = Selectivity index, ratio of ED50 for human HaCaT cells to MIC for Escherichia coli K-12 W3110 ATCC 27325; format: toxicity; conditions: read-out: Selectivity Index
[7] = Selectivity index, ratio of ED50 for human HepG2 cells to MIC for Pseudomonas aeruginosa PAO1 ATCC 15692; format: toxicity; conditions: read-out: Selectivity Index
[8] = Selectivity index, ratio of ED50 for human HaCaT cells to MIC for Staphylococcus aureus 3R7089 strain Oxford/ATCC 9144; format: toxicity; conditions: read-out: Selectivity Index
[9] = Selectivity index, ratio of ED50 for human HaCaT cells to MIC for Staphylococcus epidermidis clinical isolate; format: toxicity; conditions: read-out: Selectivity Index
[10] = tested on: Staphylococcus epidermidis; assay: Antibacterial activity against Staphylococcus epidermidis clinical isolate incubated for 16 hrs under shaking condition; format: functional; in short: as §1
[11] = Cytotoxicity against human HaCaT cells assessed as reduction in cell viability pretreated for 1 hr followed by DMEM addition measured after 24 hrs by alamar blue assay; format: cell-based; conditions: read-out: ED50
In short: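 HaCaT keratinocytes are grown in DMEM high glucose with 10% FBS and 1% P/S and seeded at 2x10^4 cells/well 24 h before treatment. Compound dilution series run 2–100 µM (5 mM DMSO stocks) in 50 µL for 1 h, then medium is added for 24 h at 37 °C, 5% CO2. alamarBlue is read after 1 h (Ex 540/Em 620). Triplicate, ≥2 occasions; ED50 from dose-response; amphotericin B positive control.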

Staphylococcus aureus = assay: Antibacterial activity against Staphylococcus aureus 3R7089 strain Oxford/ATCC 9144 incubated for 16 hrs under shaking condition; format: functional; conditions: 3R7089 strain Oxford/ATCC 9144, 16 h; in short: as §1

Compound	MIC (Escherichia coli)	selectivity ratio [1]	selectivity ratio [2]	selectivity ratio [3]	selectivity ratio [4]	MIC (Pseudomonas aeruginosa)	CC50 at 24 h [5]	selectivity ratio [6]	selectivity ratio [7]	selectivity ratio [8]	selectivity ratio [9]	MIC [10]	CC50 at 24 h [11]	MIC (Staphylococcus aureus)
COc1ccc(CN(CC(N)=O)C(=O)CN(Cc2ccc(OC)cc2)C(=O)CN(CCCCN)C(=O)CN(Cc2ccc(OC)cc2)C(=O)CN(Cc2ccc(OC)cc2)C(=O)CN(CCCCN)C(=O)CN(Cc2ccc(OC)cc2)C(=O)CN(Cc2ccc(OC)cc2)C(=O)CN(CCCCN)C(=O)CN(Cc2ccc(OC)cc2)C(=O)CN(Cc2ccc(OC)cc2)C(=O)CNCCCCN)cc1	> 100 µM	0	1	50	33	> 100 µM	> 100 µM	0	1	14	21	–	–	–
NCCNCC(=O)N(CC(=O)N(CC(=O)N(CCN)CC(=O)N(CC(=O)N(CC(=O)N(CCN)CC(=O)N(CC(=O)N(CC(N)=O)Cc1ccccc1)Cc1ccccc1)Cc1ccccc1)Cc1ccccc1)Cc1ccccc1)Cc1ccccc1 (H-[Gly(N-2-aminoethyl)][Nphe][Nphe][Gly(N-2-aminoethyl)][Nphe][Nphe][Gly(N-2-aminoethyl)][Nphe][Nphe]-NH2)	> 100 µM	1	1	1	8	> 100 µM	> 100 µM	1	1	8	1	> 100 µM	> 100 µM	–
C[C@@H](c1ccccc1)N(CC(N)=O)C(=O)CN(C(=O)CN(CCN)C(=O)CN(C(=O)CN(C(=O)CN(CCN)C(=O)CN(C(=O)CN(C(=O)CN(CCN)C(=O)CN(C(=O)CN(C(=O)CNCCN)[C@@H](C)c1ccccc1)[C@@H](C)c1ccccc1)[C@@H](C)c1ccccc1)[C@@H](C)c1ccccc1)[C@@H](C)c1ccccc1)[C@@H](C)c1ccccc1)[C@@H](C)c1ccccc1 (H-[Gly(N-2-aminoethyl)][Nspe][Nspe][Gly(N-2-aminoethyl)][Nspe][Nspe][Gly(N-2-aminoethyl)][Nspe][Nspe][Gly(N-2-aminoethyl)][Nspe][Nspe]-NH2)	> 100 µM	1	–	21	21	–	–	–	1	13	13	–	–	–
NCCCCCCNCC(=O)N(CC(=O)N(CC(=O)N(CCCCCCN)CC(=O)N(CC(=O)N(CC(=O)N(CCCCCCN)CC(=O)N(CC(=O)N(CC(=O)N(CCCCCCN)CC(=O)N(CC(=O)N(CC(N)=O)Cc1ccccc1)Cc1ccccc1)Cc1ccccc1)Cc1ccccc1)Cc1ccccc1)Cc1ccccc1)Cc1ccccc1)Cc1ccccc1 (H-[Gly(N-(CH2)6NH2)][Nphe][Nphe][Gly(N-(CH2)6NH2)][Nphe][Nphe][Gly(N-(CH2)6NH2)][Nphe][Nphe][Gly(N-(CH2)6NH2)][Nphe][Nphe]-NH2)	–	1	8	17	50	> 100 µM	> 100 µM	8	1	50	17	6 µM (≈ 10.9 µg/mL)	> 100 µM	2 µM (≈ 3.64 µg/mL)
C[C@@H](c1ccccc1)N(CC(N)=O)C(=O)CN(C(=O)CN(CCCCCCN)C(=O)CN(C(=O)CN(C(=O)CN(CCCCCCN)C(=O)CN(C(=O)CN(C(=O)CNCCCCCCN)[C@@H](C)c1ccccc1)[C@@H](C)c1ccccc1)[C@@H](C)c1ccccc1)[C@@H](C)c1ccccc1)[C@@H](C)c1ccccc1 (H-[Gly(N-(CH2)6NH2)][Nspe][Nspe][Gly(N-(CH2)6NH2)][Nspe][Nspe][Gly(N-(CH2)6NH2)][Nspe][Nspe]-NH2)	–	1	4	50	33	> 100 µM	> 100 µM	4	1	33	50	2 µM (≈ 2.91 µg/mL)	> 100 µM	3 µM (≈ 4.36 µg/mL)
CCCCCNCC(=O)N(CC(=O)N(CC(=O)N(CCCCNC(=N)N)CC(=O)N(CC(=O)N(CC(=O)N(CCCCC)CC(=O)N(CC(=O)N(CC(=O)N(CCCCNC(=N)N)CC(=O)N(CC(=O)N(CC(N)=O)[C@@H](C)c1ccccc1)[C@@H](C)c1ccccc1)[C@@H](C)c1ccccc1)[C@@H](C)c1ccccc1)[C@@H](C)c1ccccc1)[C@@H](C)c1ccccc1)[C@@H](C)c1ccccc1)[C@@H](C)c1ccccc1 (H-[NPentylGly][Nspe][Nspe][NhArg][Nspe][Nspe][NPentylGly][Nspe][Nspe][NhArg][Nspe][Nspe]-NH2)	> 100 µM	–	–	4	8	> 100 µM	–	–	–	10	5	–	–	–
NCCCCNCC(=O)N(CC(=O)N(CC(=O)N(CCCCN)CC(=O)N(CC(=O)N(CC(=O)N(CCCCN)CC(=O)N(CC(=O)N(CC(=O)N(CCCCN)CC(=O)N(CC(=O)N(CC(N)=O)Cc1ccc(Cl)cc1)Cc1ccc(Cl)cc1)Cc1ccc(Cl)cc1)Cc1ccc(Cl)cc1)Cc1ccc(Cl)cc1)Cc1ccc(Cl)cc1)Cc1ccc(Cl)cc1)Cc1ccc(Cl)cc1 (H-[Nlys][Gly(Nα-4-Cl-benzyl)][Gly(Nα-4-Cl-benzyl)][Nlys][Gly(Nα-4-Cl-benzyl)][Gly(Nα-4-Cl-benzyl)][Nlys][Gly(Nα-4-Cl-benzyl)][Gly(Nα-4-Cl-benzyl)][Nlys][Gly(Nα-4-Cl-benzyl)][Gly(Nα-4-Cl-benzyl)]-NH2)	> 100 µM	–	–	4	1	> 100 µM	–	–	–	1	3	–	–	–
C[C@@H](c1ccccc1)N(CC(N)=O)C(=O)CN(C(=O)CN(CCCCN)C(=O)CN(C(=O)CN(C(=O)CNCCCCN)[C@@H](C)c1ccccc1)[C@@H](C)c1ccccc1)[C@@H](C)c1ccccc1 (H-[Nlys][Nspe][Nspe][Nlys][Nspe][Nspe]-NH2)	> 100 µM	1	1	4	1	> 100 µM	> 100 µM	1	1	1	4	–	> 100 µM	> 100 µM
CCCCCNCC(=O)N(CC(=O)N(CC(=O)N(CCCCN)CC(=O)N(CC(=O)N(CC(=O)N(CCCCN)CC(=O)N(CC(=O)N(CC(=O)N(CCCCN)CC(=O)N(CC(=O)N(CC(N)=O)[C@@H](C)c1ccccc1)[C@@H](C)c1ccccc1)C(C)c1ccccc1)[C@@H](C)c1ccccc1)[C@@H](C)c1ccccc1)[C@@H](C)c1ccccc1)C(C)c1ccccc1)[C@@H](C)c1ccccc1 (single isomer, unassigned)	50 µM (≈ 90.9 µg/mL)	–	–	8	8	–	15 µM	–	–	6	6	–	12 µM	2 µM (≈ 3.64 µg/mL)
CCCCCNCC(=O)N(CC(=O)N(CC(=O)N(CCCCC)CC(=O)N(CC(=O)N(CC(=O)N(CCCCN)CC(=O)N(CC(=O)N(CC(=O)N(CCCCN)CC(=O)N(CC(=O)N(CC(N)=O)[C@@H](C)c1ccccc1)[C@@H](C)c1ccccc1)C(C)c1ccccc1)[C@@H](C)c1ccccc1)C(C)c1ccccc1)[C@@H](C)c1ccccc1)C(C)c1ccccc1)[C@@H](C)c1ccccc1 (single isomer, unassigned)	> 100 µM	–	–	18	9	> 100 µM	18 µM	–	–	10	20	1 µM (≈ 1.82 µg/mL)	20 µM	2 µM (≈ 3.63 µg/mL)

Reference: ChEMBL document CHEMBL4261490, “Exploring the links between peptoid antibacterial activity and toxicity” (Medchemcomm, 2017)
